Experimental findings from ChEMBL document CHEMBL3244073, “1,2,4-Triazole amino nucleosides. 1-beta-D-3'-Amino-3'-deoxyribofuranosyl-1,2,4-triazole-3-carboxamide and related nucleosides” (1977) are described below.

The test system of one assay is P388. Briefly: Cytotoxicity against mouse P388 cells after 72 hrs by hemocytometer-based cell counting method. The settings on record: P388, 72 h, read-out: LD50 (the source's name). The format is functional. The method in brief: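 P-388 mouse lymphoid leukemia cells grown in tissue culture with the nucleoside present; cytotoxicity expressed as the LD50 concentration in µg/mL.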

The test system of the next assay is Human alphaherpesvirus 1. Briefly: Antiviral activity against Herpes simplex virus 1 HF assessed as inhibition of virus-induced cytopathogenicity. The format is functional, organism-based. In a few lines: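 Cytopathogenic effect of HSV-1 strain HF was scored in infected cell cultures exposed to the nucleoside. The procedure was a modified Ehrlich method, as run in earlier work.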
For orientation: Damage to the host cells serves as the signal in cytopathic effect assays.

Active and inactive are the calls of the source. No cut-off for these calls is given here.

As to `NC(=O)c1ncnn1[C@@H]1O[C@H](CO)[C@@H](N)[C@H]1O`, in the assay on P388, the CC50 is greater than 100 mg/L. The result with Human alphaherpesvirus 1 was inactive.

Regarding `N[C@H]1[C@@H](O)[C@H](n2cnc(C(=O)NO)n2)O[C@@H]1CO`, the CC50 in the assay on P388 is greater than 100 mg/L. In addition, in the assay with Human alphaherpesvirus 1, the result was inactive.

As to `N/C(=N/O)c1ncn([C@@H]2O[C@H](CO)[C@@H](N)[C@H]2O)n1`, in the assay with P388, the CC50 is greater than 100 mg/L. For the same compound, in the assay on Human alphaherpesvirus 1, the outcome was inactive.

Turning to `NC(=O)c1ncn([C@@H]2O[C@H](CO)[C@@H](N)[C@H]2O)n1`, in the assay with P388, the CC50 is greater than 100 mg/L. The outcome with Human alphaherpesvirus 1 was inactive.

With `NNC(=O)c1ncn([C@@H]2O[C@H](CO)[C@@H](N)[C@H]2O)n1`, the CC50 in the assay with P388 was greater than 100 mg/L. Besides, in the assay with Human alphaherpesvirus 1, the outcome was inactive.

In the case of `N/N=C(/N)c1ncn([C@@H]2O[C@H](CO)[C@@H](N)[C@H]2O)n1`, the CC50 in the assay on P388 is greater than 100 mg/L. Besides, the outcome with Human alphaherpesvirus 1 was inactive.
